Assay results as given in paper PMC7983942 (Clinical Pharmacology and Therapeutics, 2020).
Numbering of substitutions follows the chain as printed.

Assays:
[1] = target: T1, OATP1B1*5 (Homo sapiens, UniProt Q9Y6L6, V174A); test: Uptake into OATP1B1 variant-transfected vs wild-type HEK293 cells; assay type: in vitro ADME; details: for Uptake ratio (vs. wild‐type HEK293 cells): 2 minutes
T1 sequence (Q9Y6L6 1-691 V174A): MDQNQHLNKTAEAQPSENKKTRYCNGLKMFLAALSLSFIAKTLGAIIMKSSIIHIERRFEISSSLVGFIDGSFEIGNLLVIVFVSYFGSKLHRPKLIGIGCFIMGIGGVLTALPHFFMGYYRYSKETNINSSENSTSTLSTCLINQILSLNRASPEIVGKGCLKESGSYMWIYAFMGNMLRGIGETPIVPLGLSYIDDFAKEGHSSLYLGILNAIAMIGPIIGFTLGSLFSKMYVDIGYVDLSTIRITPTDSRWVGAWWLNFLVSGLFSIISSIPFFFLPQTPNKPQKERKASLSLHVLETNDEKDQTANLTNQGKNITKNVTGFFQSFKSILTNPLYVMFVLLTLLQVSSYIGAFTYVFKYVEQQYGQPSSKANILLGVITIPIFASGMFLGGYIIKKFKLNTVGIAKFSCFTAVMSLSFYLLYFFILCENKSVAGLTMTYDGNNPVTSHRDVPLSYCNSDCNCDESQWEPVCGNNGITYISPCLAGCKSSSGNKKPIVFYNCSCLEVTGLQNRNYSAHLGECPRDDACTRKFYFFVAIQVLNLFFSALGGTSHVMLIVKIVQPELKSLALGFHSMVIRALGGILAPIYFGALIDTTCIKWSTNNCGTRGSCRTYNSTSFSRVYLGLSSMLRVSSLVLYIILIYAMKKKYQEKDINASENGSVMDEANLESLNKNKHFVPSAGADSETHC
In short: (§1)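 HEK293 cells stably expressing an OATP1B1 variant, alongside wild-type HEK293, were seeded at 0.5–1.2 × 10⁵ cells/well on poly-D-lysine plates. They grew 48 h at 37°C and 5% CO₂ in DMEM with 10% FBS, 1% pyruvate, nonessential amino acids and GlutaMAX. Substrate was 1 µM (0.5 µM where footnoted) for 2 min, then four ice-cold buffer washes and methanol lysis with internal standard. Uptake ratio (transfected/wild-type) is expressed as % of OATP1B1*14 in the same experiment; n=3 determinations.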

[2] = target: T2, OATP1B1*15 (Homo sapiens, UniProt Q9Y6L6, N130D/V174A); test: as above; assay type: in vitro ADME; details: for Uptake ratio (vs. wild‐type HEK293 cells): 2 minutes
T2 sequence (Q9Y6L6 1-691 N130D/V174A): T1 sequence (Q9Y6L6 1-691 V174A) with N130D
In short: as §1

[3] = target: T3, OATP1B1*1A (Homo sapiens, UniProt Q9Y6L6); test: Uptake into transporter-transfected vs wild-type HEK293 cells; assay type: in vitro ADME; details: experiment 3, substrate 1 µM, 2 minutes
T3 sequence (Q9Y6L6 1-691): T1 sequence (Q9Y6L6 1-691 V174A) with A174V
In short: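 HEK293 cells stably transfected with OATP1B1*1A, OATP1B3 or OATP2B1, plus wild-type cells, were seeded on poly-D-lysine plates. Culture was 48 h at 37°C in DMEM with 10% FBS, pyruvate, nonessential amino acids and GlutaMAX. Test compound was 1 µM for 2 min; rosuvastatin probe was 1 µM over 2–4 min. Cells were washed four times in ice-cold buffer and lysed in methanol with internal standard. Readouts were uptake ratio versus wild-type and glucuronide/probe ratio of ratios; mean ± SD, n=3 in one experiment.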

[4] = target: T4, OATP1B1*14 (Homo sapiens, UniProt Q9Y6L6, N130D/P155T); test: Uptake into OATP1B1 variant-transfected vs wild-type HEK293 cells; assay type: in vitro ADME; details: substrate 1 µM; for Uptake ratio as percentage of OATP1B1*14 in the same experiment: OATP1B1*14 (reference); for Uptake ratio (vs. wild‐type HEK293 cells): OATP1B1*14, 2 minutes
T4 sequence (Q9Y6L6 1-691 N130D/P155T): T1 sequence (Q9Y6L6 1-691 V174A) with N130D, P155T, A174V

[5] = Fasting plasma concentrations in healthy volunteers by SLCO1B1 genotype; details: for Plasma concentration, ratio to control (95% CI) / Plasma concentration, geometric mean (95% CI): fasting, adjusted for sex; for Mean fasting plasma concentration, lower in women than in men: women vs men, 356 healthy volunteers
[6] = target: T5, OAT2 (Homo sapiens, UniProt Q9Y694); test: Uptake into transporter-transfected vs wild-type HEK293 cells; assay type: in vitro ADME; details: cyclic guanosine monophosphate 0.5 µM, two to four minutes
T5 sequence (Q9Y694 1-548): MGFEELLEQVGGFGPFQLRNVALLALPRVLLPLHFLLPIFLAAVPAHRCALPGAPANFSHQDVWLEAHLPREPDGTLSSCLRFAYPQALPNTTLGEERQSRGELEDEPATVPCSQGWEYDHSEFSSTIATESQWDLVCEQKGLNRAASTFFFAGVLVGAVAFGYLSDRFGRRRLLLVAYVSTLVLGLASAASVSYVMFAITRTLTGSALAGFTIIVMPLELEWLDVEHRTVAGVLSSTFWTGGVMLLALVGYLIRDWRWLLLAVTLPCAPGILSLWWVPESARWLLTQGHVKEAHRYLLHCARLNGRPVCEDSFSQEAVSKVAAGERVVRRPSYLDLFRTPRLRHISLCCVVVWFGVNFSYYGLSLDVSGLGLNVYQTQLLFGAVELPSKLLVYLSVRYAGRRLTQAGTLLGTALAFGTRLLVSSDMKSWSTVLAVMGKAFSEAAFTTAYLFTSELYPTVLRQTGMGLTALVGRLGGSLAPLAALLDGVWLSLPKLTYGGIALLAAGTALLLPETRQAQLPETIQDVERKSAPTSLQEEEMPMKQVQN
In short: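 Transfected HEK293 lines were OAT2 and OCT1, each run against wild-type cells, seeded on poly-D-lysine plates. Culture was 48 h at 37°C in DMEM with 10% FBS plus 1% gentamycin, 1% sodium pyruvate and 50 µg/mL hygromycin B. Probes were cyclic GMP 0.5 µM (OAT2) and metformin 20 µM (OCT1), over 2–4 min; test compound was 1 µM for 2 min. After four ice-cold washes and methanol lysis, the uptake ratio versus wild-type and the ratio of ratios were derived; n=3 in one experiment.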

[7] = SLCO1B1 c.521 C/C genotype (n = 13)
[8] = SLCO1B1 c.521 T/C genotype (n = 113)
[9] = SLCO1B1 c.521 T/T genotype (control; n = 230)

CC(C)n1c(/C=C/C(O)CC(O)CC(=O)O)c(-c2ccc(F)cc2)c2ccccc21 (stereo not drawn) [Fluvastatin, fluvastatin]
Uptake ratio as percentage of OATP1B1*14 in the same experiment ([1]; experiment 1, substrate 1 µM): 56%
Uptake ratio (vs. wild‐type HEK293 cells) ([1]; experiment 1, substrate 1 µM): 1.8 ± 0.2
Uptake ratio as percentage of OATP1B1*14 in the same experiment ([1]; experiment 2, substrate 1 µM): 61%
Uptake ratio (vs. wild‐type HEK293 cells) ([1]; experiment 2, substrate 1 µM): 1.9 ± 0.1
Uptake ratio as percentage of OATP1B1*14 in the same experiment ([2]; experiment 1, substrate 1 µM): 47%
Uptake ratio (vs. wild‐type HEK293 cells) ([2]; experiment 1, substrate 1 µM): 1.5 ± 0.1
Uptake ratio as percentage of OATP1B1*14 in the same experiment ([2]; experiment 2, substrate 1 µM): 48%
Uptake ratio (vs. wild‐type HEK293 cells) ([2]; experiment 2, substrate 1 µM): 1.5 ± 0.1
Uptake ratio (vs. wild‐type HEK293 cells) [3]: 2.7 ± 0.1
Uptake ratio as percentage of OATP1B1*14 in the same experiment ([4]; experiment 1): 100%
Uptake ratio as percentage of OATP1B1*14 in the same experiment ([4]; experiment 2): 100%
Uptake ratio (vs. wild‐type HEK293 cells) ([4]; experiment 1): 3.2 ± 0.1
Uptake ratio (vs. wild‐type HEK293 cells) ([4]; experiment 2): 3.1 ± 0.1
Uptake ratio (vs. wild‐type HEK293 cells) ([4]; experiment 3): 4.4 ± 0.1

C[C@H](CCC(=O)NCC(=O)O)[C@H]1CC[C@H]2[C@@H]3[C@H](O)C[C@@H]4C[C@H](O)CC[C@]4(C)[C@H]3CC[C@]12C [GCDCA, Glycochenodeoxycholate]
Plasma concentration, ratio to control (95% CI) ([5]; C/C genotype (n = 13) vs T/T): 1.35 (0.865, 2.11)
Plasma concentration, geometric mean (95% CI) [5, 7]: 567 (367, 876) ng/mL
Plasma concentration, geometric mean (95% CI) [5, 8]: 378 (326, 438) ng/mL
Plasma concentration, geometric mean (95% CI) [5, 9]: 419 (378, 465) ng/mL
Plasma concentration, ratio to control (95% CI) ([5]; T/C genotype (n = 113) vs T/T): 0.900 (0.751, 1.08)
Mean fasting plasma concentration, lower in women than in men [5]: ~ 20%

C[C@H](CCC(=O)NCC(=O)O)[C@H]1CC[C@H]2[C@@H]3CC[C@@H]4C[C@H](O)CC[C@]4(C)[C@H]3C[C@H](O)[C@]12C [GDCA, glycodeoxycholate]
Plasma concentration, ratio to control (95% CI) ([5]; C/C genotype (n = 13) vs T/T): 1.16 (0.675, 1.98)
Plasma concentration, geometric mean (95% CI) [5, 7]: 141 (83.3, 237) ng/mL
Plasma concentration, geometric mean (95% CI) [5, 8]: 124 (104, 149) ng/mL
Plasma concentration, geometric mean (95% CI) [5, 9]: 122 (107, 138) ng/mL
Plasma concentration, ratio to control (95% CI) ([5]; T/C genotype (n = 113) vs T/T): 1.02 (0.822, 1.27)
Mean fasting plasma concentration, lower in women than in men [5]: ~ 20%

Nc1nc2c(ncn2[C@@H]2O[C@@H]3COP(=O)(O)O[C@H]3[C@H]2O)c(=O)[nH]1 [cyclic guanosine monophosphate]
Uptake ratio (vs. wild‐type HEK293 cells), probe [6]: 23.6 ± 0.58
